Format in all cases: functional
The species named for assay [1] is Rattus norvegicus. Briefly: In Vitro inhibitory concentration against lipid synthesis in primary rat hepatocyte culture. na=Not active; inhibition of [14C]acetate incorporation into total lipids is less than 50% at 300 uM. In a few lines: (§1)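 Primary hepatocytes isolated from male Sprague-Dawley rats (Seglen method) and plated on collagen in DMEM with 20% FBS, 100 nM insulin, 25 mM glucose. Medium made serum-free after 4 h, cultured overnight to monolayers. Then 4 h incubation with 0.25 μCi [14C]-acetate/well (1 Ci/mol) and 0–300 μM compound. Lipids extracted into scintillant and counted. IC50 derived from lipid synthesis rates by nonlinear sigmoidal fit.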

Assay [2] concerns Rattus norvegicus. Briefly: Percent change from pre-treatment triglycerides level at 100 mg/Kg after 1 week. In a few lines:
(§2)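 Female obese Zucker fatty rats Crl:(Zuc)-faBR, 10–12 weeks old (400–500 g), n=3–4, fed chow. Dosed by oral gavage once daily in 20% EtOH/80% PEG-200 for up to 14 days. Serum taken after a 6 h fast before dosing, at day 7 (orbital plexus) and at day 14 (cardiac puncture). TG by enzymatic kit on analyzer. HDL-C and non-HDL-C from Superose 6 gel-filtration profile area × total cholesterol. Results given as % change from pretreatment.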

The subject of assay [3] is Rattus norvegicus. Description: Percent change from pre-treatment HDL-Cholesterol level at 100 mg/Kg after 1 week. In a few lines:
as §2

Assay [4] has as its system Rattus norvegicus. Briefly: Percent change from pre-treatment Non HDL-Cholesterol level at 100 mg/Kg after 1 week. The gist of the method: as §2
The subject of assay [5] is Rattus norvegicus. Description: Percent change from pre-treatment HDL-Cholesterol level at 100 mg/Kg after 2 weeks. In a few lines: as §2
For assay [6], the system named is Rattus norvegicus. Description: Percent change from pre-treatment Non HDL-Cholesterol level at 100 mg/Kg after 2 weeks. In a few lines:
as §2

For assay [7], the system named is Rattus norvegicus. Description: Percent change from pre-treatment triglycerides level at 100 mg/Kg after 2 weeks. In a few lines: as §2
Assay [8] has as its system Rattus norvegicus. Briefly: Percent change from pre-treatment in Non HDL-Cholesterol level at 97 mg/kg after 2 weeks. The gist of the method:
as §2

For assay [9], the system named is Rattus norvegicus. Description: Percent change from pre-treatment in HDL-Cholesterol level at 97 mg/kg after 2 weeks. The gist of the method:
as §2

Assay [10] concerns Rattus norvegicus. Briefly: Percent change from pre-treatment in Triglycerides level at 97 mg/kg after 2 weeks. In a few lines: as §2
The test system of assay [11] is Rattus norvegicus. Briefly: Percent change from pre-treatment in Non HDL-Cholesterol level at 97 mg/kg after 1 week. The gist of the method: as §2
For assay [12], the species on record is Rattus norvegicus. Description: In vitro inhibitory concentration against lipid synthesis in primary rat hepatocyte culture. The gist of the method: as §1
Assay [13] deals with Rattus norvegicus. Briefly: Percent change from pre-treatment in Triglycerides level at 97 mg/kg after 1 week. In a few lines: as §2
The test system of assay [14] is Rattus norvegicus. Briefly: Percent change from pre-treatment in Non HDL-Cholesterol level at 30 mg/kg after 2 weeks. In a few lines: as §2
Assay [15] concerns Rattus norvegicus. Description: Percent change from pre-treatment in Triglycerides level at 30 mg/kg after 1 week. The gist of the method:
as §2

The subject of assay [16] is Rattus norvegicus. Briefly: Percent change from pre-treatment in Triglycerides level at 30 mg/kg after 2 weeks. The gist of the method: as §2
Assay [17] has as its system Rattus norvegicus. Briefly: Percent change from pre-treatment in HDL-Cholesterol level at 30 mg/kg after 1 week. In a few lines:
as §2

Assay [18] concerns Rattus norvegicus. Briefly: Percent change from pre-treatment in Non HDL-Cholesterol level at 30 mg/kg after 1 week. In a few lines: as §2
Assay [19] concerns Rattus norvegicus. Briefly: Percent change from pre-treatment in HDL-Cholesterol level at 30 mg/kg after 2 weeks. In a few lines:
as §2

Assay [20] has as its system Rattus norvegicus. Briefly: Percent change from pre-treatment in Triglycerides level at 80 mg/kg after 1 week. In a few lines:
as §2

Assay [21] has as its system Rattus norvegicus. Description: Percent change from pre-treatment in Non HDL-Cholesterol level at 80 mg/kg after 2 weeks. The gist of the method:
as §2

In assay [22] the test system is Rattus norvegicus. Description: Percent change from pre-treatment in HDL-Cholesterol level at 80 mg/kg after 1 week. In a few lines:
as §2

The subject of assay [23] is Rattus norvegicus. Briefly: Percent change from pre-treatment in Non HDL-Cholesterol level at 80 mg/kg after 1 week. The gist of the method: as §2
For assay [24], the system named is Rattus norvegicus. Briefly: Percent change from pre-treatment in Triglycerides level at 80 mg/kg after 2 weeks. In a few lines:
as §2

The test system of assay [25] is Rattus norvegicus. Description: Percent change from pre-treatment in HDL-Cholesterol level at 80 mg/kg after 2 weeks. The gist of the method:
as §2

SMILES strings stand for the structures.

The record followed here is ChEMBL document CHEMBL1137218, “Long hydrocarbon chain ether diols and ether diacids that favorably alter lipid disorders in vivo” (J Med Chem, 2004).

On to `CC(C)(CO)CCCOCCOCCCC(C)(C)CO`, for which the IC50 entry in the assay filed under Rattus norvegicus [1] is listed as “Not Active”. For the same compound, the Change with Rattus norvegicus [2] is on record as -9%; in the assay on Rattus norvegicus [3], 3%; with Rattus norvegicus [4], 33%; in the assay with Rattus norvegicus [5], 10%; in the assay on Rattus norvegicus [6], 45%; in the assay with Rattus norvegicus [7] it was 6%.

`CC(C)(CO)CCCC1CCC(CCCC(C)(C)CO)O1` (centres undefined): the Change is listed as 31% in the assay with Rattus norvegicus [8]; 140% in the assay on Rattus norvegicus [9]; -13% in the assay with Rattus norvegicus [10]; 11% in the assay with Rattus norvegicus [11]; -49% in the assay with Rattus norvegicus [13]. The same compound showed an IC50 in the assay listed under Rattus norvegicus [12] of 9 µM.

In the case of `CC(C)(CO)CCCCCCCCCCCC(C)(C)CO`, the Change with Rattus norvegicus [2] was -70%; with Rattus norvegicus [3] it was -5%; in the assay with Rattus norvegicus [4], -20%; with Rattus norvegicus [5], -1%; with Rattus norvegicus [6], 48%; in the assay on Rattus norvegicus [7] it was -35%. In the assay filed under Rattus norvegicus [12], this compound returned a half-maximal inhibitory concentration (IC50) of 4 µM.

As to `CC(C)(CO)CCCCOCCCCC(C)(CO)c1ccccc1` (centres undefined), the Change in the assay with Rattus norvegicus [2] is -61%; in the assay on Rattus norvegicus [3], 26%; in the assay with Rattus norvegicus [4] it was -55%; in the assay with Rattus norvegicus [5], 52%; in the assay with Rattus norvegicus [6], -13%; in the assay with Rattus norvegicus [7], -45%. In the assay filed under Rattus norvegicus [12], this compound showed an IC50 of 5 µM.

Turning to `CC(C)(CCCCOCCCCC(C)(C)COC1CCCCO1)COC1CCCCO1` (centres undefined), the Change in the assay on Rattus norvegicus [2] was -1%; in the assay with Rattus norvegicus [3], 43%; in the assay with Rattus norvegicus [4] it was 46%; in the assay on Rattus norvegicus [5] it was 79%; in the assay with Rattus norvegicus [6], 92%; in the assay on Rattus norvegicus [7] it was 22%. The IC50 in the assay listed under Rattus norvegicus [12] is 20 µM.

Consider `CC(C)(CO)CCCCCOCCCCC(C)(C)CO`, for which the Change with Rattus norvegicus [14] is 17%; in the assay on Rattus norvegicus [15], -66%; in the assay on Rattus norvegicus [16] it was -77%; with Rattus norvegicus [17] it was 71%; in the assay on Rattus norvegicus [18], -26%. The same compound had an IC50 in the assay filed under Rattus norvegicus [12] of 11 µM.

As to `CC(CO)(CCCOCCCC(C)(CO)c1ccccc1)c1ccccc1` (centres undefined), the Change with Rattus norvegicus [2] is recorded as -27%; in the assay on Rattus norvegicus [3], 7%; in the assay with Rattus norvegicus [4], -32%; in the assay on Rattus norvegicus [5], 5%; in the assay on Rattus norvegicus [6] it was -26%; in the assay with Rattus norvegicus [7] it was -18%. Also, the IC50 in the assay filed under Rattus norvegicus [12] was determined as 130 µM.

On to `CC(C)(CO)CCCCOCCCC(C)(C)CO`, for which the Change with Rattus norvegicus [14] came out at 74%; in the assay on Rattus norvegicus [19], 40%; in the assay with Rattus norvegicus [15], 21%; in the assay on Rattus norvegicus [16], 32%; in the assay with Rattus norvegicus [17] it was 24%; with Rattus norvegicus [18], 44%. Besides, the IC50 in the assay listed under Rattus norvegicus [12] was 17 µM.

As for `CC(C)(CO)CCCCCCCCCC(C)(C)CO`, the Change was -83% in the assay with Rattus norvegicus [2]; 189% with Rattus norvegicus [3]; -67% with Rattus norvegicus [4]; 137% in the assay with Rattus norvegicus [5]; -75% in the assay on Rattus norvegicus [6]; -82% in the assay with Rattus norvegicus [7]. For the same compound, the IC50 in the assay listed under Rattus norvegicus [12] stood at 4 µM.

Consider `CC(C)(CO)CCCC1CCCC(CCCC(C)(C)CO)O1` (centres undefined), for which the Change was -74% in the assay with Rattus norvegicus [2]; 75% in the assay with Rattus norvegicus [3]; -70% in the assay on Rattus norvegicus [4]; -31% with Rattus norvegicus [6]; -46% in the assay with Rattus norvegicus [7]. For the same compound, the IC50 in the assay listed under Rattus norvegicus [12] came out at 39 µM.

Regarding `CC(C)(CO)CCCOCCCC(C)(C)CO`, in the assay filed under Rattus norvegicus [1], the IC50 result is “Not Active”. Also, the Change is recorded as 58% with Rattus norvegicus [14]; -8% in the assay on Rattus norvegicus [19]; 21% in the assay with Rattus norvegicus [15]; 77% with Rattus norvegicus [16]; -13% in the assay on Rattus norvegicus [17]; 7% in the assay with Rattus norvegicus [18].

For the compound `CC(C)(CCCCOCCCCC(C)(C)CCC(=O)O)CCC(=O)O`, the Change with Rattus norvegicus [2] is on record as -80%; in the assay on Rattus norvegicus [3] it was 13%; in the assay on Rattus norvegicus [4], -50%; in the assay on Rattus norvegicus [5] it was 39%; with Rattus norvegicus [6] it was -30%; with Rattus norvegicus [7], -73%. In addition, inhibition in the assay listed under Rattus norvegicus [12] was half-maximal at 22 µM (IC50).

In the case of `CC(CO)(CCCCOCCCC(C)(CO)c1ccccc1)c1ccccc1` (centres undefined), the IC50 entry in the assay listed under Rattus norvegicus [1] is “Not Active”. The Change in the assay on Rattus norvegicus [14] is recorded as 45%; with Rattus norvegicus [19] it was -20%; with Rattus norvegicus [15], -1%; in the assay with Rattus norvegicus [16], 21%; in the assay on Rattus norvegicus [17], -2%; in the assay on Rattus norvegicus [18], 16%.

Consider `CC(C)(CCCOCCOCCCC(C)(C)C(=O)O)C(=O)O`, for which the Change is recorded as -24% in the assay on Rattus norvegicus [2]; -6% in the assay with Rattus norvegicus [3]; -38% in the assay with Rattus norvegicus [4]; -4% in the assay on Rattus norvegicus [5]; -13% in the assay with Rattus norvegicus [6]; -13% with Rattus norvegicus [7]. The compound also registered a half-maximal inhibitory concentration (IC50) in the assay listed under Rattus norvegicus [12] of 72 µM.

As to `CC(C)(Cc1cccc(Oc2cccc(CC(C)(C)C(=O)O)c2)c1)C(=O)O`, the Change was -46% in the assay on Rattus norvegicus [2]; 20% in the assay with Rattus norvegicus [3]; -59% with Rattus norvegicus [4]; 16% in the assay with Rattus norvegicus [5]; -21% with Rattus norvegicus [6]; -27% with Rattus norvegicus [7]. This compound gave an IC50 in the assay filed under Rattus norvegicus [12] of 53 µM.

On to `CC(C)(CCOCCCOCCC(C)(C)C(=O)O)C(=O)O`, for which the Change in the assay on Rattus norvegicus [20] is reported as 5%; in the assay with Rattus norvegicus [21], 15%; with Rattus norvegicus [22] it was -18%; with Rattus norvegicus [23], -10%; in the assay on Rattus norvegicus [24] it was 46%; in the assay on Rattus norvegicus [25] it was -5%.

`CC(C)(CO)Cc1cccc(Oc2cccc(CC(C)(C)CO)c2)c1`: the Change in the assay with Rattus norvegicus [2] is recorded as -32%; in the assay on Rattus norvegicus [3], 17%; in the assay with Rattus norvegicus [4] it was -50%; in the assay on Rattus norvegicus [5], 25%; with Rattus norvegicus [6], -50%; in the assay with Rattus norvegicus [7] it was -54%. The compound also registered an IC50 in the assay listed under Rattus norvegicus [12] of 98 µM.

Take `CC(C)(CCCCCCCCCCCC(C)(C)C(=O)O)C(=O)O`: the Change in the assay with Rattus norvegicus [2] is recorded as -89%; with Rattus norvegicus [3], -14%; in the assay on Rattus norvegicus [4], -66%; in the assay with Rattus norvegicus [5] it was -6%; with Rattus norvegicus [6] it was -60%; in the assay on Rattus norvegicus [7], -87%. Further, 7 µM corresponded to half-maximal inhibition in the assay listed under Rattus norvegicus [12] (IC50).

Regarding `CC(C)(CO)CCCCOCCCCC(C)(C)COC1CCCCO1` (centres undefined), the Change in the assay on Rattus norvegicus [2] is -69%; in the assay with Rattus norvegicus [3], 130%; in the assay on Rattus norvegicus [4], -28%; in the assay with Rattus norvegicus [5], 152%; in the assay with Rattus norvegicus [6], -14%; with Rattus norvegicus [7], -63%. The compound further returned an IC50 in the assay filed under Rattus norvegicus [12] of 11 µM.

In general, IC50 refers to the concentration that gives 50% inhibition.
